Data on 12 compounds can be found in ChEMBL document CHEMBL2016487, “Pyrazolopyrimidines as dual Akt/p70S6K inhibitors” (Bioorg Med Chem Lett, 2012).

A short description of series [1]: Drug metabolism in mouse liver microsomes at 15 uM after 30 mins. The class given is ADME, Microsome. Particulars: read-out: Drug metabolism. An outline of the steps: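 Mouse liver microsomes at 0.5 mg/mL, incubated 30 min with compound at 15 µM; value reported as % conversion.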
Series [2] has as its target T1, Ribosomal protein S6 kinase beta-1 (Homo sapiens, UniProt P23443). As to the kind of experiment: Inhibition of p70S6K-mediated ribosomal protein S6 phosphorylation in human PC3 cells after 3 hrs by chemiluminescence assay. It counts as cell-based, PC-3. An outline of the steps: (§1)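 A549 or PC-3 cells seeded at 7.5 × 10³ cells/well in DMEM with heat-inactivated 10% FBS, 1% penicillin–streptomycin, 1% non-essential amino acids, grown 48 h at 37 °C, 5% CO₂. Treated 3 h with compound at 1.2–300 nM, triplicate, 0.2% DMSO final. Fixed in 4% formaldehyde, blocked, probed with anti-phospho-S6 (Ser240/244) and anti-total-S6 overnight at 4 °C, chemiluminescent read-out.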

In series [3] the target is T2, RAC-alpha serine/threonine-protein kinase (Homo sapiens, UniProt P31749). Description: Inhibition of AKT1-mediated GSK3beta phosphorylation in human PC3 cells after 3 hrs by chemiluminescence assay. The class given is cell-based, PC-3. In short, it runs like this:
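PC-3 cells seeded at 7.5 × 10³ cells/well, grown 24 h, then serum-starved 24 h. Compound treatment 3 h in triplicate (0.2% DMSO final), followed by 100 ng/ml IGF1 for 30 min. Fixed and processed as a cell ELISA using anti-phospho-GSK3β (S9) and anti-total-GSK3β antibodies, chemiluminescent read-out.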

Series [4] addresses T2, RAC-alpha serine/threonine-protein kinase. Description: Inhibition of AKT1 after 3 hrs by luciferase based chemiluminescence assay.
Series [5] addresses T1, Ribosomal protein S6 kinase beta-1. Description: Inhibition of p70S6K-mediated ribosomal protein S6 phosphorylation in human A549 cells after 3 hrs by chemiluminescence assay. It counts as cell-based. In short, it runs like this: as §1
Series [6] has the same target. As to the kind of experiment: Inhibition of p70S6K after 3 hrs by luciferase based chemiluminescence assay.
The test system of another series is PC-3. As to the kind of experiment: Anticancer activity against human PC3 prostate tumor cell xenografted model at 100 mg/kg, po qd for 15 days. The class given is functional. As to conditions: PC-3, 360 h, read-out: TGI. On the technique in general: A xenograft is tissue or cells of one species grown in another, often human tumour cells in immunodeficient mice.

Series [7] deals with Rattus norvegicus. As to the kind of experiment: Dose normalized AUC in rat at 5 mg/kg, iv. The class given is ADME, organism-based. Details: dose 5 mg/kg, route intravenous. Particulars: in vivo.
Series [8] in a line: Plasma concentration in mouse at 100 mg/kg after 4 hrs. The class given is ADME, organism-based. The arrangement: dose 100 mg/kg. An outline of the steps:
(§2)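 Mouse plasma levels measured 1 and 4 h after a 100 mg/kg dose.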

Series [9] is described as follows: Clearance in rat at 5 mg/kg. The class given is ADME, organism-based. The arrangement: dose 5 mg/kg. Particulars: in vivo.
The nature of series [10]: Cmax in rat at 5 mg/kg, po. The class given is ADME, organism-based. The arrangement: dose 5 mg/kg, route oral. As to conditions: in vivo.
In series [11] the test system is Rattus norvegicus. Description: Dose normalized AUC in rat at 5 mg/kg, po. The class given is ADME, organism-based. Details: dose 5 mg/kg, route oral. Particulars: in vivo.
The nature of series [12]: Plasma concentration in mouse at 100 mg/kg after 1 hr. Details: dose 100 mg/kg. It counts as ADME, organism-based. In short, it runs like this: as §2
The nature of series [13]: Cmax in rat at 5 mg/kg, iv. The class given is ADME, organism-based. The arrangement: dose 5 mg/kg, route intravenous. Particulars: in vivo.
Series [14] in a line: Half life in rat at 5 mg/kg, po. The class given is ADME, organism-based. Details: dose 5 mg/kg, route oral. Particulars: in vivo.
Series [15] can be described thus: Half life in rat at 5 mg/kg, iv. It counts as ADME, organism-based. The arrangement: dose 5 mg/kg, route intravenous. As to conditions: in vivo.
The nature of series [16]: Oral bioavailability in rat at 5 mg/kg. Particulars: in vivo. The class given is ADME, organism-based.
Series [17] can be described thus: Volume of distribution in rat at 5 mg/kg. It counts as ADME, organism-based. Details: dose 5 mg/kg. Particulars: in vivo.
The nature of series [18]: Oral bioavailability in rat at 2.5 mg/kg. Particulars: in vivo. It counts as ADME, organism-based.
The nature of series [19]: Half life in rat at 2.5 mg/kg, po. The class given is ADME, organism-based. Details: dose 2.5 mg/kg, route oral. Particulars: in vivo.
Series [20] is described as follows: Clearance in rat at 2.5 mg/kg. It counts as ADME, organism-based. As to conditions: in vivo. The arrangement: dose 2.5 mg/kg.
Series [21] relates to Rattus norvegicus. Description: Dose normalized AUC in rat at 2.5 mg/kg, iv. It counts as ADME, organism-based. The arrangement: dose 2.5 mg/kg, route intravenous. As to conditions: in vivo.
Series [22] is described as follows: Cmax in rat at 2.5 mg/kg, iv. It counts as ADME, organism-based. Details: dose 2.5 mg/kg, route intravenous. As to conditions: in vivo.
A short description of series [23]: Half life in rat at 2.5 mg/kg, iv. It counts as ADME, organism-based. The arrangement: dose 2.5 mg/kg, route intravenous. Particulars: in vivo.
Series [24] in a line: Volume of distribution in rat at 2.5 mg/kg. It counts as ADME, organism-based. As to conditions: in vivo. The arrangement: dose 2.5 mg/kg.
The nature of series [25]: Cmax in rat at 2.5 mg/kg, po. It counts as ADME, organism-based. The arrangement: dose 2.5 mg/kg, route oral. As to conditions: in vivo.
Series [26] has as its system Rattus norvegicus. Description: Dose normalized AUC in rat at 2.5 mg/kg, po. Particulars: in vivo. The arrangement: dose 2.5 mg/kg, route oral. The class given is ADME, organism-based.
Series [27] is described as follows: Plasma concentration in mouse at 30 mg/kg after 4 hrs. The class given is ADME, organism-based. The arrangement: dose 30 mg/kg.

T1 sequence (P23443 whole entry): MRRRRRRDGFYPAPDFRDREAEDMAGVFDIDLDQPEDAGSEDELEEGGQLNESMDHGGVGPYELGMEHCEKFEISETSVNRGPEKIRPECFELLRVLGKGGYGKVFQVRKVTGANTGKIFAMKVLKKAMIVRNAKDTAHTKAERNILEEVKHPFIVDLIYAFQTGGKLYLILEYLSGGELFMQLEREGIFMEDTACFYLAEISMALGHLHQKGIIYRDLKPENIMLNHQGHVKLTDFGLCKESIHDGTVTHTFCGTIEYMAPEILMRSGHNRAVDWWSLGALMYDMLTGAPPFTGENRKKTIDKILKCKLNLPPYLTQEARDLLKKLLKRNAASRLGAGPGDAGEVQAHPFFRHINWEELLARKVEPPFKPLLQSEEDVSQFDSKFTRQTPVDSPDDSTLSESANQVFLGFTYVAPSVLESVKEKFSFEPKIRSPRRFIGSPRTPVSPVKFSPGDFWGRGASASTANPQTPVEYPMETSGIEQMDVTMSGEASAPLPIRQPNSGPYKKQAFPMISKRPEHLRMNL
T2 sequence (P31749 whole entry): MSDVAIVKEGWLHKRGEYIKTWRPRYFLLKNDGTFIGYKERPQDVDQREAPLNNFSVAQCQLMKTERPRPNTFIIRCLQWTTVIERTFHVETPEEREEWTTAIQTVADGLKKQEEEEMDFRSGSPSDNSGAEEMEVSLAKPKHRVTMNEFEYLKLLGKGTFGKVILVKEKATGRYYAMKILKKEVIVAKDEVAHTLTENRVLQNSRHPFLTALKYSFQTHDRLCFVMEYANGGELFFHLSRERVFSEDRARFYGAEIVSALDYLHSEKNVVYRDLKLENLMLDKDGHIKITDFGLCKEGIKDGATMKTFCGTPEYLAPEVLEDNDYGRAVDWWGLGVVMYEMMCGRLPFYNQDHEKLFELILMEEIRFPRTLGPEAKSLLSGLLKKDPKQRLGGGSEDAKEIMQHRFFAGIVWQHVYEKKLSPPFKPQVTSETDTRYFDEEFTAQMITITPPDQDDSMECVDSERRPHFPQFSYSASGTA

Regarding `CCc1n[nH]c2ncnc(N3CCN(c4cc(Cl)cc(NCCN5CCCC5)c4C)CC3)c12`, in series [1], the metabolised at 0.5 h, 15 µM amounted to 18%. Also, the IC50 was 832 nM in series [2]; 3590 nM in series [3]; 434 nM in series [4]; 80 nM in series [5]; 3 nM in series [6].

Regarding `CCc1n[nH]c2ncnc(N3CCN(c4cc(Cl)cc(NCCN(C)C)c4C)CC3)c12`, the metabolised at 0.5 h, 15 µM in [1] was 29%. Moreover, the IC50 in series [2] came out at 211 nM; in [3], 9030 nM; in series [5] it was 45 nM; in [6], 2 nM. For the same compound, the inhibition in vivo at 100 mg/kg in the series on PC-3 turned out to be 49%.

Turning to `Cc1c(NCCN(C)C)cc(Cl)cc1N1CCN(c2ncnc3[nH]nc(Br)c23)CC1`, the metabolised at 0.5 h, 15 µM in series [1] is 50%. The half-maximal inhibitory concentration (IC50) was 141 nM in series [2], 4280 nM in [3], 43 nM in series [5] and 2 nM in series [6].

With `Cc1c(NCCN2CCCC2)cc(Cl)cc1N1CCN(c2ncnc3[nH]nc(Br)c23)CC1`, the metabolised at 0.5 h, 15 µM in series [1] came out at 19%. For the same compound, the IC50 was 446 nM in [2]; 1270 nM in series [3]; 42 nM in series [4]; 94 nM in [5]; 2 nM in series [6].

As to `CCOc1cc(NCCN2CCCC2)c(C)c(N2CCN(c3ncnc4[nH]nc(Br)c34)CC2)c1`, the concentration for half-maximal inhibition (IC50) was 9070 nM in [3], 56 nM in series [4], 197 nM in [5] and 2 nM in series [6].

Take `Cc1c(NCCN2CCCC2)cc(OCC(C)C)cc1N1CCN(c2ncnc3[nH]nc(Br)c23)CC1`: the AUC/dose with Rattus norvegicus [7] was 0.35 µM·kg·h/mg; with Rattus norvegicus [11], 0.05 µM·kg·h/mg. In [8], the concentration at 4 h came out at 1300 nM. Further, the clearance in series [9] was 79.5 mL/min/kg. In addition, the IC50 in [2] worked out at 214 nM; in series [3], 700 nM; in [4], 9 nM; in series [5], 37 nM; in series [6], 1 nM. The Cmax in series [10] came to 70 nM; in series [13], 1150 nM. Besides, the concentration at 1 h in series [12] was 1200 nM. In addition, the half-life in series [14] is 1.7 h; in series [15], 2.5 h. The bioavailability in series [16] is 13%. In series [17], this compound returned a Vd of 14.7 L/kg.

On to `Cc1c(NCCN2CCCC2)cc(C(=O)Nc2ccccc2)cc1N1CCN(c2ncnc3[nH]nc(Br)c23)CC1`, for which the IC50 in series [2] came to 190 nM; in [3] it was 7810 nM; in series [4], 13 nM; in series [5] it was 14 nM; in [6], 1 nM.

As to `Cc1c(NCCN2CCCC2)cc(COCC(F)(F)F)cc1N1CCN(c2ncnc3[nH]nc(Br)c23)CC1`, the concentration at 4 h in series [8] was found to be 1200 nM. Moreover, in series [18], the bioavailability was 11%. Further, the figures for the half-life in series [19] and in series [23] were 1.4 h and 2.1 h, respectively. The IC50 in series [2] turned out to be 66 nM; in series [3], 730 nM; in [4], 8 nM; in series [5] it was 17 nM; in series [6] it was 2 nM. Besides, the clearance in series [20] is 63.5 mL/min/kg. Besides, the concentration at 1 h in [12] was 1200 nM. Moreover, the AUC/dose is 0.43 µM·kg·h/mg in the series with Rattus norvegicus [21] and 0.05 µM·kg·h/mg in the series on Rattus norvegicus [26]. For the same compound, the Cmax in series [22] came to 390 nM; in series [25], 20 nM. Also, the Vd in [24] came to 9.7 L/kg.

Turning to `Cc1c(NCCN2CCCC2)cc(CCC(C)(C)C)cc1N1CCN(c2ncnc3[nH]nc(Br)c23)CC1`, the IC50 was 203 nM in [2]; 1980 nM in series [3]; 7 nM in [4]; 116 nM in series [5]; 2 nM in series [6].

Take `Cc1noc(-c2cc(NCCN3CCCC3)c(C)c(N3CCN(c4ncnc5[nH]nc(Br)c45)CC3)c2)n1`: the bioavailability in [18] came to 10%. Further, the values for the half-life in [19] and in [23] were 2.9 h and 2.4 h, respectively. Besides, the IC50 was determined as 47 nM in series [2]; 665 nM in [3]; 6 nM in [4]; 13 nM in series [5]; 1 nM in [6]. The clearance in series [20] was 73 mL/min/kg. This compound had a concentration at 1 h in series [12] of 300 nM. Also, the values for the AUC/dose in the series with Rattus norvegicus [21] and in the series on Rattus norvegicus [26] were 0.45 µM·kg·h/mg and 0.05 µM·kg·h/mg, respectively. Further, the figures for the maximum concentration (Cmax) in series [22] and in series [25] were 370 nM and 10 nM, respectively. Also, the distribution volume (Vd) in series [24] came out at 14.2 L/kg. Also, the concentration at 4 h in series [27] worked out at 100 nM.

As for `COC(=O)c1cc(NCCN2CCCC2)c(C)c(N2CCN(c3ncnc4[nH]nc(Br)c34)CC2)c1`, the concentration for half-maximal inhibition (IC50) in series [2] worked out at 52 nM; in [3], 1840 nM; in series [4], 5 nM; in [5] it was 44 nM; in series [6] it was 2 nM.

As to `CCC(=O)c1cc(NCCN2CCCC2)c(C)c(N2CCN(c3ncnc4[nH]nc(Br)c34)CC2)c1`, the AUC/dose came to 0.56 µM·kg·h/mg in the series with Rattus norvegicus [7] and 0.15 µM·kg·h/mg with Rattus norvegicus [11]. In [8], this compound had a concentration at 4 h of 2000 nM. Also, the clearance in [9] was 49 mL/min/kg. For the same compound, the half-maximal inhibitory concentration (IC50) in [2] was determined as 25 nM; in series [3] it was 976 nM; in series [4] it was 5 nM; in series [5], 18 nM; in [6] it was 1 nM. The maximum concentration (Cmax) worked out at 140 nM in series [10] and 1440 nM in series [13]. Further, the concentration at 1 h in series [12] turned out to be 2000 nM. Moreover, the values for the half-life in [14] and in series [15] were 2.9 h and 3.1 h, respectively. The same compound showed a bioavailability in [16] of 28%. Moreover, in series [17], the volume of distribution (Vd) stood at 10.5 L/kg.

What is called IC50 is the concentration at which inhibition is half-maximal. As a reminder, the clearance is the rate of elimination divided by the concentration. Lower therefore signals a low capacity for elimination. As usually defined, the Cmax is the peak of the concentration-time curve. As usually defined, the half-life is the time needed for the level to fall by half in the phase considered. A lower half-life goes with fast loss. In general, bioavailability refers to dose-corrected exposure relative to a reference, in per cent. The low end stands for poor availability, the high end for good availability. For orientation: Vd means a proportionality between amount in the body and measured concentration, not a real space. A lower Vd goes with confinement near the circulation.
